Results pooled from the literature.
Protocols differ between the studies behind these lines.
Effect on: cell growth or viability

CCCCCCCCCCCCCCCCCCOc1ccc(CC(=O)OCC[N+]2(C)CCCC2)cc1
inhibition (NCI-H226; SRB; 10 µM): 7.36%

Cc1n[nH]c2ccc3nc(-c4ccc(C(=O)NCCN(C)C)cc4F)c4c(c3c12)CCCCC4
GI50 (U-937; 72 h): 1.64 µM

CCCCCCCCCCCCCCCCCCOc1ccccc1CC(=O)OCC[N+](CC)(CC)CC
inhibition (NCI-H226; SRB; 10 µM): 46.3%

CC1=CC(=O)c2ccccc2C1=O
IC50 (HuCC-A1; MTT): 23 µM

CCCCCCCCCCCCCCCCCCOc1ccccc1CC(=O)OCC[N+](C)(C)C
inhibition (NCI-H226; SRB; 10 µM): 71.3%

CN(C)CCNC(=O)c1ccc(-c2nc3ccc4[nH]ncc4c3c3c2CCCC3)cc1
GI50 (U-937; 72 h): 0.658 µM

O=C(NO)c1ccc(Cn2cnc3c(Nc4cccc([N+](=O)[O-])c4)ncnc32)cc1
IC50 (U-937; MTT; 72 h): 1.99 µM

COc1cccc2c1C(=O)c1c(O)c3c(c(O)c1C2=O)C[C@@](O)(C(=O)CO)C[C@@H]3O[C@H]1C[C@H](N)[C@H](O)[C@H](C)O1
IC50 (U-937; 96 h): 0.0222 µM

CCCCCCCCCCCCCCCCCCOc1ccccc1CC(=O)OCC[N+]1(C)CCCCC1
inhibition (NCI-H226; SRB; 10 µM): 71.9%

C=C[C@]1(C)C=C2CC[C@H]3C(C)(C)CCC[C@]3(C)[C@H]2CC1
IC50 (HuCC-A1; MTT; 75 h): 108 µM

CCCCCCCCCCCCCCCCCCOc1ccccc1CC(=O)OCC[N+]1(C)CCOCC1
inhibition (NCI-H226; SRB; 10 µM): 50.2%

CCc1nc(C(N)=O)c(Nc2ccc(N3CCC(N4CCN(C)CC4)CC3)c(OC)c2)nc1NC1CCOCC1
GI50 (ML-2; 72 h): 0.902 µM

COc1cccc2c1C(=O)c1c(O)c3c(c(O)c1C2=O)C[C@@](O)(C(=O)CO)C[C@@H]3O[C@H]1C[C@H](N)[C@H](O)[C@H](C)O1
IC50 (HuCC-A1; MTT; 48 h): 0.86 µM

CN(C)CCNC(=O)c1ccc(-c2nc3ccc4[nH]ncc4c3c3c2CCCCC3)c(F)c1
GI50 (U-937; 72 h): 1.17 µM

Cc1nc(Nc2ncc(C(=O)Nc3c(C)cccc3Cl)s2)cc(N2CC[C@H](O)C2)n1
inhibition (SU-DHL-8; ATP luminescence; 10 µM, 72 h): 8%

COc1ccc(Nc2ncnc3c2ncn3Cc2ccc(C(=O)Nc3ccccc3N)cc2)cc1
IC50 (U-937; MTT; 72 h): 22.8 µM

CN1CCC(NC2CCc3[nH]c4c(C(N)=O)ccc(-c5ccccc5Cl)c4c3C2)CC1 (stereo not shown)
IC50 (U-937; 96 h): 0.0076 µM

C=C(NC(=O)C(=C)NC(=O)c1csc(C2=N[C@@H]3c4csc(n4)[C@H]4NC(=O)c5csc(n5)[C@H]([C@](C)(O)[C@@H](C)O)NC(=O)[C@H]5CSC(=N5)/C(=C/C)NC(=O)[C@H]([C@@H](C)O)NC(=O)c5csc(n5)[C@]3(CC2)NC(=O)[C@H](C)NC(=O)C(=C)NC(=O)[C@H](C)NC(=O)[C@H]([C@@H](C)CC)N[C@@H]2C=Cc3c([C@H](C)O)cc(nc3[C@H]2O)C(=O)O[C@@H]4C)n1)C(N)=O
EC50 (Calu-1): 3.2 µM

CCCCCCCCCCCCCCCCCCOc1cccc(CC(=O)OCC[N+]2(C)CCCC2)c1
inhibition (NCI-H226; SRB; 10 µM): 14.6%

CN(C)CCNC(=O)c1ccc(-c2nc3ccc4[nH]ncc4c3c3c2CCCC3)c(F)c1
GI50 (U-937; 72 h): 2.15 µM

CCCCCCCCCCCCCCCCCCOCC(COP(=O)([O-])OCC[N+](C)(C)C)OC (stereo not shown)
inhibition (NCI-H226; SRB; 10 µM): 6.1%

Cc1n[nH]c2ccc3nc(-c4ccc(C(=O)NCCN(C)C)cc4)c4c(c3c12)CCCCC4
GI50 (U-937; 72 h): 5.92 µM

O=C(NO)c1ccc(Cn2cnc3c(Nc4ccc(Br)cc4F)ncnc32)cc1
IC50 (U-937; MTT; 72 h): 2.16 µM

COc1cccc2c1cc1c3c(cc4c(c32)OCO4)C(=O)N1C
IC50 (HuCC-A1; MTT; 75 h): 26 µM

Cc1n[nH]c2ccc3nc(-c4ccc(C(=O)NCCN(C)C)cc4F)c4c(c3c12)CCCC4
GI50 (U-937; 72 h): 0.183 µM

COc1ccc(Nc2ncnc3c2ncn3Cc2ccc(C(=O)NO)cc2)cc1
IC50 (U-937; MTT; 72 h): 1.23 µM

CCCCCCCCCCCCCCCCCCOc1cccc(CC(=O)OCCC[N+](C)(C)C)c1
inhibition (NCI-H226; SRB; 10 µM): 15%

CN(C)CCNC(=O)c1ccc(-c2nc3ccc4[nH]ncc4c3c3c2CCCCC3)cc1
GI50 (ML-2; 72 h): 0.698 µM
